Data set [1] in a line: Partition coefficient (logP).
Data set [2] in a line: Dissociation constant (pK2).
Data set [3] is described as follows: Dissociation constant (pK1).
Data set [4] addresses Glutamate NMDA receptor (Rattus norvegicus) (UniProt P35439+Q00959+Q00960+Q00961+Q62645+Q8VHN2+Q9R1M7). The data set is described as follows: Enhanced binding of [3H]MK-801 to N-methyl-D-aspartate glutamate receptor in presence of spermine. Type of data set: protein-complex assay. The procedure, abridged: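 Forebrain membranes (minus cerebellum and brainstem) from adult male Sprague–Dawley rats, prepared by buffy-coat centrifugation in 5 mM HEPES/4.5 mM Tris pH 7.6 with EDTA washes, then stored frozen. About 50 μg protein incubated with [³H]MK-801 (final 4–4.5 nM) plus spermine, without added glutamate or glycine, for 2 h at room temperature. Filtered on polyethylenimine-soaked glass fiber filters. Nonspecific binding defined with 100 μM PCP; counted by scintillation.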

Molecules are shown by their SMILES.

Usually pKa stands for the pH at which an ionisable group is half protonated.

As to `NC1CCN(Cc2ccccc2)CC1`, the ΔpK in data set [1] was found to be 2.74. Also, the pKa in data set [2] came out at 7.05; in data set [3] it was 9.79.
`CN(C)C1CCNCC1`: the ΔpK in data set [1] turned out to be 2.95. Besides, the results for the pKa in data set [2] and in data set [3] were 7.71 and 10.7, respectively. For the same molecule, in data set [4], the Sp Max amounted to 44%.
For `CN(C)C1CC(C)(C)NC(C)(C)C1`, the ΔpK in data set [1] amounted to 2.89. Besides, the results for the pKa in data set [2] and in data set [3] were 7.67 and 10.6, respectively.
In data set [1], `CNCCCNC` came in with a ΔpK of 2.02. Also, the pKa in data set [2] worked out at 8.68; in data set [3], 10.7. Also, the Sp Max in data set [4] was 16%.
Take `OCCNC1CCN(Cc2ccccc2)CC1`: the ΔpK in data set [1] was found to be 2.57. Further, the pKa worked out at 6.67 in data set [2] and 9.24 in data set [3].
`NCC(=O)CN` came in with a ΔpK in data set [1] of 1.43. Besides, the pKa worked out at 6.89 in data set [2] and 8.32 in data set [3]. Besides, in data set [4], the Sp Max came out at 72%.
As to `NCCCNCCO`, the ΔpK in data set [1] came to 2.09. For the same molecule, the pKa worked out at 8.19 in data set [2] and 10.3 in data set [3]. Moreover, the Sp Max in data set [4] is 16%.
Regarding `CN(C)CCCN(C)C`, the pKa in data set [2] is 7.77; in data set [3], 9.81. In addition, the Sp Max in data set [4] was found to be 22%.
As to `NCC(O)CN`, the ΔpK in data set [1] stood at 1.54. In data set [2], this molecule returned a pKa of 8.14. Moreover, the Sp Max in data set [4] worked out at 35%.
In data set [1], `CC1(C)CC(N)CC(C)(C)N1` gave a ΔpK of 2.73. In addition, the pKa stood at 7.9 in data set [2] and 10.6 in data set [3].
`CN1CC2CC1C[C@H](N)C2` (stereo not given in full): in data set [4], the Sp Max is 13%.
On to `CNCC(C)CNC`, for which the ΔpK in data set [1] is 2.26. The results for the pKa in data set [2] and in data set [3] were 8.29 and 10.6, respectively. For the same molecule, the Sp Max in data set [4] came to 11%.
As for `CC1(C)CC(NCCO)CC(C)(C)N1`, the ΔpK in data set [1] is 3.1. Also, the pKa in data set [2] worked out at 7.42; in data set [3], 10.5.
The corresponding values for `C1CCN(CCCN2CCCCC2)CC1` are 2.06, 8.33 and 10.4.
The like results for `CN(C)CC(C)(C)CN` were, in that order, 3.15, 7.13 and 10.3.
`NCCCN` showed a ΔpK in data set [1] of 1.86. Further, the figures for the pKa in data set [2] and in data set [3] were 8.69 and 10.6, respectively. Further, the Sp Max in data set [4] was determined as 22%.
In data set [1], `C1CCN(C2CCNCC2)CC1` [[1,4']Bipiperidinyl] registered a ΔpK of 2.76. The results for the pKa in data set [2] and in data set [3] were 7.97 and 10.7, respectively.
`NC1CCNCC1` displayed a ΔpK in data set [1] of 2.53. Also, the pKa stood at 8.1 in data set [2] and 10.6 in data set [3]. For the same molecule, in data set [4], the Sp Max is 12%.
The corresponding values for `CNCCCN` are 2.01, 8.66, 10.7 and 15%.
For the molecule `CN1CC2CC1C[C@@H](N)C2` (stereo not given in full), in data set [4], the Sp Max was 8%.
Turning to `C=CCN(CC=C)CCCN(CC=C)CC=C`, the ΔpK in data set [1] stood at 1.84. The pKa amounted to 6.96 in data set [2] and 8.8 in data set [3].
`CC(C)(CN)CN` gave a ΔpK in data set [1] of 2.37. The figures for the pKa in data set [2] and in data set [3] were 7.81 and 10.2, respectively. For the same molecule, the Sp Max in data set [4] stood at 5%.
The corresponding values for `CNC1CCN(C)CC1` are 2.75, 7.34, 10.1 and 2%.

The record behind these values is ChEMBL document CHEMBL1131499, “Molecular features associated with polyamine modulation of NMDA receptors” (J Med Chem, 1998).
